Compound activity as filed in PubChem BioAssay.
The full list was thinned out, with hits kept by preference.
ROMK mod: human ROMK K+ channel modulation, primary screen; P48048; Tet-inducible ROMK, thallium flux fluorescence; actives lie on both sides; B-score at 10 µM; 130,000 compounds, 2% hits;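 active = signal ratio slope over the read window, or its plate-corrected B-score, at least 3 SD from the plate mean, either direction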;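 also: B-score of the F/F0 ratio slope over 7 to 12 s after thallium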
Target sequence (P48048 whole entry, looked up): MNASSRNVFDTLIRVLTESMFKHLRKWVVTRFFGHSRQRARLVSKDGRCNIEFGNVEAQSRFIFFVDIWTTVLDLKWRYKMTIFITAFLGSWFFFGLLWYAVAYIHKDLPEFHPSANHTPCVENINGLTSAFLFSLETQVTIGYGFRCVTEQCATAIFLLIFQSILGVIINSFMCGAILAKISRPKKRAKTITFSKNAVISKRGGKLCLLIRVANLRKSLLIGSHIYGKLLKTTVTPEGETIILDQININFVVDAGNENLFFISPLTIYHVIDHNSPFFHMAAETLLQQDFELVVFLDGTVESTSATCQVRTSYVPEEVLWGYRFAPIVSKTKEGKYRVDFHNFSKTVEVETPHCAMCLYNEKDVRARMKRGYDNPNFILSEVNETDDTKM
Biofilm kill mix: mixtures killing C. albicans biofilm; C. albicans biofilm persisters + clotrimazole, fluorescence viability; primary screen in compound mixtures of four per well; inhibition, % at 7.6 µM; 120,000 compounds, 0.02% hits; AID 1242;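 active = inhibition above 30.3% in the primary screen of four-compound pools, then above 30% when the compound was retested; inconclusive = passed the primary limit but could not be retested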;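 also: compounds exposed to preformed 24 h biofilms for 48 h; 0% = untreated biofilm control and 100% = clotrimazole plus chlorhexidine kill blank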
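Probe or stimulus – Clotrimazole 50 µg/mL co-treatment · System – C. albicans biofilms · Schedule – 24 h biofilm formation, then 48 h compound exposure, 37 °C · Evaluation – percent inhibition of biofilm viability · Technique – 2-h Alamar Blue fluorescence, 535/590 nm excitation/emission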
Pf gamet viab: kills late stage P. falciparum gametocytes. P. falciparum stage V gametocytes, ATP luminescence, 24 h. 150,000 compounds, 0.065% hits. inhibition, % at 10.9 µM. AID 743093;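 active = inhibition above the mean plus 3 SD of compounds within the control limits, set per campaign, cut at about 38% in these data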;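 also: 0% = DMSO wells and 100% = medium only without gametocytes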
ROMK retest: retested hit modulating human ROMK potassium channel. ROMK thallium flux, fluorescence ratio; stronger effect = lower value. shares compounds with ROMK mod. 3,000 compounds, 54% hits. AID 1917. normalized thallium flux (F/F0 slope) at 10 µM;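 active = Flux at 10 µM at least 3 SD below or above vehicle control mean in one or both replicates; inconclusive = no clear call, values can overlap the other calls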
* hit, by the source's call; ? = inconclusive; / = not tested or not shown.

SMILES | ROMK mod | Biofilm kill mix | Pf gamet viab | ROMK retest
COc1cccc(-c2nnc(NC(=O)c3cccc(F)c3)o2)c1 | / | 15 | / | /
N#CC1(c2ccccc2)CCC(=O)N1c1ccccc1 (stereo not drawn) | / | -1 | -6 | /
CC1CCCCC1NC(=S)NC(=O)c1sc2ccccc2c1Cl (stereo not drawn) | -0.025 | -5 | 9 | /
Cc1ccnc(NC(=O)CCC(=O)N(CC(=O)NC2CCCCC2)Cc2cccs2)c1 | -0.28 | -2 | / | 0.077
COc1ccc(C(=O)CCN2CCN(c3ccccc3F)CC2)cc1 | -10* | 16 | 15 | 0.077
Cn1cccc1/C=C(/C#N)C(N)=S | 0.017 | 11 | 1 | /
N#CCCN(CCC#N)S(=O)(=O)c1ccc(C(=O)Nc2nc(-c3ccccc3)c(C(=O)c3ccccc3)s2)cc1 | / | 1 | 20 | /
O=c1/c(=C\c2ccc(F)cc2)sc2n1CCCN=2 | -0.89 | 9 | -9 | /
CC1CN(c2snnc2C=C2C(=O)OC(C)(C)OC2=O)CC(C)O1 (stereo not drawn) | 1.4 | 9 | -40 | /
CN1CCN(c2nc(-c3ccc(Cl)s3)cs2)CC1 | / | 13 | 4 | /
CCCN(CCC)C(=O)c1cc2c(=O)[nH]c3ccc(C)cc3c2s1 | -4.2* | 18 | / | 0.073
O=c1c2ccccc2[nH]c(=S)n1CCN1CCCC1 | -0.58 | 18 | 1 | /
Cc1cccc(C(=O)N/N=C2/SCC(=O)N2Cc2ccccc2)c1 | / | 28 | 1 | /
O=C(c1ccc(-c2ccc(Cl)cc2Cl)o1)N1CCOCC1 | -1.6 | 12 | 8 | /
CCOCCCNC(=O)c1ccc2c(c1)N=C(CC)c1cc(Br)ccc1S2 | 4.1* | 11 | -1 | 0.084
CCN1C(=O)/C(=C/c2ccc(C)s2)NC1=S | 4.6* | / | -16 | 0.094
O=C(Cc1cccc2ccccc12)N/N=C/c1ccncc1 | -6.6* | 22 | 24 | 0.08
CC(C)(C)c1cccc(C2(O)C(=O)c3ccccc3C2=O)c1O | / | 24 | 0 | /
OC(CNCC1CCCO1)Cn1c2ccccc2c2ccccc21 (stereo not drawn) | -4.1* | / | 8 | 0.061*
COc1ccc(NC(=O)c2nc[nH]c2C(=O)NCc2ccccc2)cc1 | / | / | -11 | /
Cc1ccc(Cn2ccc(=O)c(Cc3c(Cl)cccc3Cl)c2C)cc1 | / | / | / | 0.049*
CC(C)CN(C)C(=O)CCc1nnc(Cc2ccc(-c3ccccc3)cc2)o1 | -0.3 | 0 | 2 | /
CN=c1scc(C)n1/N=C/c1ccc(O)cc1O | / | / | 23 | ?
CC(C)N(C(=O)CSc1nnc(CSc2ncccn2)n1C)C(C)C | 0.075 | 18 | 10 | /
O=C1C2CCCN2C(=O)N1CCN1CCN(c2cccc(C(F)(F)F)c2)CC1 (stereo not drawn) | / | / | 11 | /
SMILES | ROMK mod | Biofilm kill mix | Pf gamet viab | ROMK retest
CCOC(=O)Cc1csc(NC(=O)c2csc3c2CCCC3)n1 | / | / | -5 | 0.07
C#CC(CC)(CC)NC(=S)Nc1cccc(C(C)=O)c1 | / | 14 | / | /
Cc1ccc(NC(=O)c2ccc(NCc3ccc(F)cc3)nc2)cc1 | 0.48 | 23 | -21 | /
CN(C)c1ccc(/C=C/c2cc[n+](C)cc2)cc1 | -7.3* | / | / | 0.044*
Cc1ccc(-n2nnnc2Sc2ccc(S(=O)(=O)NCCN(C)C)cc2[N+](=O)[O-])cc1 | -3.5* | 20 | -12 | 0.057*
CC(/C=C1\SC(=S)N(CCCC(=O)Nc2ccc(C(=O)O)cc2)C1=O)=C\c1ccccc1 | -2.8* | 13 | 17 | 0.058*
CCc1ccc(NC(=O)N(CCN2CCOCC2)Cc2ccc3c(c2)CCCN3CC)cc1 | -1.6 | / | / | /
O=C(O)CCn1cc(/C=C/C(=O)c2ccc(Cl)cc2)c(-c2ccc(Br)cc2)n1 | / | 12 | 0 | /
Cc1ccccc1OCC(O)CN1CCN(CCN2C(=O)c3cccc4cccc(c34)C2=O)CC1 (stereo not drawn) | / | 1 | / | /
O=C(c1ccc([N+](=O)[O-])cc1)N1CCSC1c1ccc(Cl)cc1 (stereo not drawn) | -3.3* | 13 | 14 | ?
COc1ccc(/C=C/C2=CC(C)(C)NC(=S)N2)cc1OC | 1.1 | 14 | 7 | /
COc1ccc(CCN2C(=O)CCC2(C)C(=O)NC2CCCC2)cc1OC (stereo not drawn) | -0.4 | 5 | -14 | /
Cc1cccc(C(=O)Nc2ccc(C(=O)/C=C/c3cccnc3)cc2)c1 | -2.4* | -10 | -24 | ?
Cc1cccc(C)c1OCC(O)CNS(=O)(=O)c1ccccc1C(=O)N1CCCCC1 (stereo not drawn) | -1.8 | 3 | 4 | 0.075
CC(C)(C)OC(=O)N1CCC(Cc2cc(-c3cccnc3)no2)(C(=O)O)CC1 | / | / | -9 | /
COc1ccccc1OCCCCN1CCN(c2ccccc2OC)CC1 | / | / | -3 | /
N#CC1=C(N)Oc2cc3ccccc3cc2C1c1cccnc1 (stereo not drawn) | / | / | 16 | /
Cn1c(-c2cccs2)[n+](C)c2ccccc21 | 0.24 | 12 | 8 | /
